OX1R antag-1: blocks the human orexin 1 receptor | O43613 | OX1R-expressing cells, FRET antagonist read-out | inhibition, % at 6.6 µM | actives 1.8% (n = 330,000); in the data active = inhibition mostly above about 38%, no sharp cut-off; inactive = mostly below about 40%
Target sequence (O43613 whole entry, looked up): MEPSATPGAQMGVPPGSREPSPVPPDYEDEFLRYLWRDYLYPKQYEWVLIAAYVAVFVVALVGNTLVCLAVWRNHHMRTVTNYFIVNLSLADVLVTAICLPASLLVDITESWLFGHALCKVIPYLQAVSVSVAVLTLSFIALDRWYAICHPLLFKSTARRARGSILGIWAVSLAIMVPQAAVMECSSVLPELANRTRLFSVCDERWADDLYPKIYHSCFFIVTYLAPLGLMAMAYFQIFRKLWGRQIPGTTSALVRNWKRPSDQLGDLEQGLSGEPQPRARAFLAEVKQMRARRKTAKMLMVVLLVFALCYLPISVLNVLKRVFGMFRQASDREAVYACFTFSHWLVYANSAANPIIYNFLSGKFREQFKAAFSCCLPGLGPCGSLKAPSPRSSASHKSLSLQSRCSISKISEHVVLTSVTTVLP
OXTR agonist: agonists of human oxytocin receptor; CHO-OTR cells, Fluo-8 calcium fluorescence; normalized: DMSO 0%, oxytocin 100%; AID 2435; actives 0.32% (n = 320,000); activation, % at 3 µM;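 active = activation above the mean of all tested compounds plus 3 SD, cutoff set per screening run, cut at about 20% in these data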;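 also: peak over basal fluorescence ratio from a 100 s FLIPR kinetic read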
CHO parental Ca: signal in parental CHO cells, OX1R antagonist counter-screen | parental CHO-K1, ATP-induced calcium, Fluo-8 fluorescence | AID 463079 | inhibition, % at 5.6 µM | actives 0.63% (n = 330,000);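 active = inhibition above that plate's mean sample inhibition plus 3 SD, cut at about 26% in these data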
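Test system: untransfected parental CHO cell line; also added: ATP stimulus; dosing: 5.6 µM, single dose; signal: calcium-sensitive Fluo-8 fluorescence; measure: percent inhibition of ATP-evoked calcium rise, normalized to controls; benchmarks: low control ATP plus DMSO, high control DMSO only; replication: one well per compound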
OX1R antag-2: human HCRTR1 antagonism | inhibition, % at 5 µM | O43613 | actives 0.43% (n = 330,000) | CHO/OX1R cells, Fluo-8 calcium fluorescence, orexin A | AID 434989;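 active = inhibition above its plate's threshold, mean inhibition of all tested compounds on the plate plus 3 SD, cut at about 37% in these data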
V1aR counter: activates human V1a receptor in oxytocin agonist counter-screen | CHO-V1R cells, Fluo-8 calcium fluorescence, agonist mode; 0% DMSO, 100% 3 nM vasopressin | activation, % at 3 µM | actives 0.25% (n = 320,000) | AID 2797;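 active = activation above the mean activation of all tested compounds plus 3 SD, per screening run, cut at about 20% in these data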;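 also: signal is peak over basal fluorescence ratio across a 100 second FLIPR read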
OXTR potentiate: human OXTR potentiation. AID 2445. actives 0.061% (n = 320,000). P30559. activation, % at 3 µM. CHO-OTR cells, Fluo-8 calcium fluorescence, potentiator mode; 0% = oxytocin EC15, 100% = EC100;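 active = activation above that plate's cutoff, the mean activation of tested compounds plus 3 SD, cut at about 6.6% in these data, passing the limit was not always enough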
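Dosing: Single dose, 3.0 µM nominal final compound concentration | Material: Human OTR in CHO cells | Technique: Kinetic Fluo-8 calcium fluorescence | Benchmarks: EC15 oxytocin alone as 0%, 75 nM oxytocin as 100% | Probe or stimulus: Oxytocin at about EC15, sub-maximal agonist stimulus | Incubation: Compound 6 min at room temperature before oxytocin, 100 s read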
V1R ag confirm: human V1a receptor agonism, confirmation. AID 434964. actives 20% (n = 180). CHO-V1R cells, Fluo-8 calcium fluorescence, agonist. shares compounds with V1aR counter. activation, % at 3 µM;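 active = average activation exceeds primary screen hit cutoff, cut at about 21% in these data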;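 also: peak over basal fluorescence ratio during a 100 s FLIPR read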
OXTR ag counter: activates oxytocin receptor in V1a agonist counter-screen | shares compounds with V1aR counter | CHO-OTR cells, Fluo-8 calcium fluorescence | activation, % at 3 µM | actives 10% (n = 180) | AID 434969;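 active = mean activation over three repeats above the cutoff from the earlier oxytocin receptor agonist screen, cut at about 20% in these data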;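 also: peak over minimum fluorescence ratio within a 100 second FLIPR read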
Large screens that a line does not name were inactive (follow-up assays come after a bar, where shown). Only some compounds are listed: those with a hit (about 2.7% of all), similar ones and a draw of the others.

COC(=O)CSc1nnc(CNc2nc(-c3ccccc3)cs2)n1C	none
CC(C)c1ccc(NC(=O)C2CCC(CNC(=O)[C@@H]3Cc4ccccc4CN3)CC2)cc1 (some centres not stated)	V1aR counter 24 | V1R ag confirm inactive | OXTR ag counter inactive
C#CCOCCOCCOCCNc1nc(N2CCN(C(=O)CCCCCCCCCCNC(=O)[C@H]([C@@H](C)CC)n3cc(CCCCCN)nn3)CC2)nc(N2CCN(C(=O)CCCCCCCCCCNC(=O)[C@H](CCCCN)n3cc(CCCC(=O)O)nn3)CC2)n1	V1aR counter 20.3 | V1R ag confirm inactive | OXTR ag counter inactive
CCOC(=O)c1c(C)[nH]c(C(=O)COC(=O)CCNS(=O)(=O)c2ccc(NC(C)=O)cc2)c1C	none
O=C(Cc1nnc(NC(=O)c2cccc([N+](=O)[O-])c2)s1)NCc1ccccc1	none
C#CCOCCOCCOCCNc1nc(N2CCN(C(=O)CCCCCCCCCCNC(=O)[C@H](CCCCN)n3cc(C)nn3)CC2)nc(N2CCN(C(=O)CCCCCCCCCCNC(=O)[C@@H]([C@H](C)O)n3cc(C)nn3)CC2)n1	V1aR counter 31 | V1R ag confirm inactive | OXTR ag counter inactive
COc1ccccc1CN1C[C@@H]2C[C@@H](c3cccc(C)n3)N3CCC[C@@]23C1=O	none
S=c1[nH]nc(-c2cccs2)n1/N=C/c1c(Cl)cccc1Cl	OX1R antag-1 107.7, CHO parental Ca 33.8, OX1R antag-2 50.7, V1aR counter 27.2 | V1R ag confirm inactive | OXTR ag counter inactive
C=CCn1c(C)c(/C=C/c2cc[n+](C)cc2)c2ccccc21	OX1R antag-1 48, V1aR counter 25 | V1R ag confirm inactive | OXTR ag counter inactive
C[C@H](CO)N1C[C@H](C)[C@@H](CN(C)Cc2ccc(-c3ccccc3)cc2)Oc2c(NS(=O)(=O)c3cn(C)cn3)cccc2C1=O	V1aR counter 76.6 | V1R ag confirm inactive | OXTR ag counter inactive
COc1ccc(OCC(=O)NNC(=O)C(=O)N2CCCC2)cc1	none
COc1ccc(/C=C\C(=O)O[C@@H]2C(O)C(O[C@@H]3OC(C)[C@H](O[C@@H]4OCC(O[C@H]5O[C@H](CO)[C@@H](O)C(O)C5O)C(O)C4O)C(O)C3O)[C@H](OC(=O)[C@]34CCC(C)(C)C[C@@H]3C3=CCC5[C@@]6(C)CC(O)C(O[C@@H]7OC(CO)C(O)[C@H](O)[C@H]7O)[C@@](C)(C(=O)O)C6CC[C@@]5(C)[C@]3(CO)CC4)O[C@H]2C)cc1 (some centres not stated)	CHO parental Ca 101, OX1R antag-2 110, V1aR counter 73 | V1R ag confirm 79 | OXTR ag counter 44
C#CCOCCOCCOCCNc1nc(N2CCN(C(=O)CCCCCCCCCCNC(=O)[C@@H](CCC(=O)O)n3cc(CCCCCN)nn3)CC2)nc(N2CCN(C(=O)CCCCCCCCCCNC(=O)[C@H](CCCCN)n3cc(C[C@@H](C)CC)nn3)CC2)n1	V1aR counter 45 | V1R ag confirm 44 | OXTR ag counter inactive
COc1ccc2nc(NC(=O)Cc3ccc(OC)c(S(=O)(=O)N4CCOCC4)c3)sc2c1	V1aR counter 22.8 | V1R ag confirm inactive | OXTR ag counter inactive
CCOC(=O)CC[C@H](NC(=O)Cn1cnc2c(NCc3ccccc3)ncnc21)C(=O)OCC	none (no result: OXTR agonist, V1aR counter, OXTR potentiate)
O=C(Cc1c(F)cccc1Cl)Nc1nc2ccccc2s1	V1aR counter 21.9 | V1R ag confirm inactive | OXTR ag counter inactive
O=C1c2cccc3c(N4CCCCC4)ccc(c23)C(=O)N1CCO	V1aR counter 22.3 | V1R ag confirm 31.7 | OXTR ag counter inactive
O=CN(c1ccccc1)c1ccc2ccccc2c1	none
COCCN1C(=O)/C(=C/c2ccc(N3CCCC3)cc2)SC1=S	CHO parental Ca 42, OX1R antag-2 50, V1aR counter 28 | V1R ag confirm 99 | OXTR ag counter 76
COC(=O)[C@H](Cc1c[nH]c2ccccc12)NC(=O)Cc1c[nH]c2ccccc12	V1aR counter 21 | V1R ag confirm inactive | OXTR ag counter inactive
Cc1cccc(C)c1NC(=O)c1cc(S(=O)(=O)N2CCOCC2)ccc1F	none
COC(=O)[C@@]12CCCCN1[C@H](c1ccc(-c3cccc(Cl)c3)cc1)[C@@H]1C(=O)N(C)C(=O)[C@@H]12	none

Screening data (PubChem)
